Assay results as given in ChEMBL document CHEMBL1154189 (J Med Chem, 2009).
Calls of active or inactive are those of the source. The calls are words filed in the database; no cut-off is given here.

Columns and labels:
Saccharomyces cerevisiae = test: Mutagenic activity in Saccharomyces cerevisiae after 3 hrs; format: ADME, organism-based; settings: in vivo
Procedure, shortened: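 Tested in a Saccharomyces cerevisiae strain engineered with three phenotypic readouts, with 3 hour incubation against DMSO vehicle.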

HuT78 [1] = test: Induction of apoptosis in human HUT78 cells assessed as caspase 3/7 activation after 24 hrs by luminometry; format: functional, cell-based
Procedure, shortened: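 Hut78 CTCL cells were plated and dosed immediately with ethanol vehicle, test agent, water, or sodium butyrate (positive control), then incubated 24 hours. Caspase-Glo lysis/substrate mix was added, and cleavage of the substrate by caspase 3/7 was read as luminescence. Ethanol-treated cells served as the comparison.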

HuT78 [2] = test: Cytotoxicity against human HUT78 cells assessed as LDH release at 100 nM after 48 hrs
HuT78 [3] = test: Cytotoxicity against human HUT78 cells assessed as LDH release at 10 mM after 48 hrs

Cc1cc2c(cc1C(=O)c1ccc(C(=O)O)c([N+](=O)[O-])c1)C(C)(C)CCC2(C)C
Activity (Saccharomyces cerevisiae): Non-toxic

Cc1cc2c(cc1C(=O)c1ccc(C(=O)O)c(F)c1)C(C)(C)CCC2(C)C
Activity (Saccharomyces cerevisiae): Non-toxic

Cc1cc2c(cc1C(=O)c1ccc(C(=O)O)cc1F)C(C)(C)CCC2(C)C
Activity (HuT78 [1]): inactive
Activity (HuT78 [2]): Active
Activity (Saccharomyces cerevisiae): Non-toxic

C=C(c1cc(C(=O)O)cc(C(=O)O)c1)c1cc2c(cc1C)C(C)(C)CCC2(C)C
Activity (Saccharomyces cerevisiae): Non-toxic

Cc1cc2c(cc1C(=O)c1cc(C(=O)O)cc(C(=O)O)c1)C(C)(C)CCC2(C)C
Activity (Saccharomyces cerevisiae): Non-toxic

Cc1cc2c(cc1C(=O)c1cccc(C(=O)O)c1)C(C)(C)CCC2(C)C
Activity (Saccharomyces cerevisiae): Non-toxic

NC(=O)NO [HYDROXYUREA]
Activity (HuT78 [3]): 97%

C=C(c1ccc(C(=O)O)cc1)c1cc2c(cc1C)C(C)(C)CCC2(C)C [BEXAROTENE]
Activity (Saccharomyces cerevisiae): Non-toxic

Cc1cc2c(cc1C(=O)c1ccc(C(=O)O)cc1)C(C)(C)CCC2(C)C
Activity (Saccharomyces cerevisiae): Non-toxic
